Laboratory results taken from ChEMBL document CHEMBL1152856, “Design, synthesis and molecular modeling study of acylated 1,2,4-triazole-3-acetates with potential anti-inflammatory activity” (Eur J Med Chem, 2009).

What was measured:
Rattus norvegicus [1] = assay: Antiinflammatory activity in albino rat assessed as inhibition of carrageenan-induced paw edema at 5 mg/kg, po administered 30 mins before carrageenan challenge measured after 3 hrs; type: functional
Outline: (§1)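 Rats dosed orally with compound suspended in 0.5% carboxymethyl cellulose; controls got CMC vehicle. 30 min later, 0.1 mL freshly prepared 1% carrageenan in normal saline injected subplantar into right hind paw. Paw thickness measured at 60, 120 and 180 min after dosing. Result given as % inhibition of edema ± S.E.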

Rattus norvegicus [2] = assay: Antiinflammatory activity in albino rat assessed as inhibition of carrageenan-induced paw edema at 5 mg/kg, po administered 30 mins before carrageenan challenge measured after 1 hr; type: functional; outline: as §1
Rattus norvegicus [3] = assay: Antiinflammatory activity in albino rat assessed as inhibition of carrageenan-induced paw edema at 5 mg/kg, po administered 30 mins before carrageenan challenge measured after 2 hrs; type: functional; outline: as §1
[4] = Toxicity in ip dosed albino mouse assessed as mortality after 24 hrs; type: organism-based; details: in vivo
Outline: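 Adult male albino mice (25-30 g), groups of five, given graded doses intraperitoneally. Mortality per group recorded 24 h after injection. LD50 calculated by a graphical method.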

Rattus norvegicus [5] = assay: Gastrointestinal toxicity in albino rat assessed as ulcer index at 10 mg/kg, po after 6 hrs; type: organism-based; parameters: dose 10 mg/kg, route oral; details: in vivo
Outline: (§2)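 Oral dosing by stomach tube with suspensions in 0.5% w/v aqueous carboxymethyl cellulose (10, 50, 100 mg/kg); controls got equal volume of vehicle. Rats killed at 6 h, stomachs opened along greater curvature, washed, mucosa examined by stereomicroscope. Ulcer = lesion ≥0.5 mm; five patches = 1 mm. Ulcer index = summed lesion lengths divided by animal number; groups of 6.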

Rattus norvegicus [6] = assay: Gastrointestinal toxicity in albino rat assessed as ulcer index at 50 mg/kg, po after 6 hrs; type: organism-based; parameters: dose 50 mg/kg, route oral; details: in vivo; outline: as §2
Rattus norvegicus [7] = assay: Gastrointestinal toxicity in albino rat assessed as ulcer index at 100 mg/kg, po after 6 hrs; type: organism-based; parameters: dose 100 mg/kg, route oral; details: in vivo; outline: as §2

Structure (SMILES) | inhibition in vivo at 5 mg/kg (Rattus norvegicus [1]) [%] | inhibition in vivo at 5 mg/kg (Rattus norvegicus [2]) [%] | inhibition in vivo at 5 mg/kg (Rattus norvegicus [3]) [%] | LD50 at 24 h [4] [mg/kg] | UI (Rattus norvegicus [5]) | UI (Rattus norvegicus [6]) | UI (Rattus norvegicus [7])
CCOC(=O)Cc1nc(N)n(C(=O)c2ccccc2)n1 | 57.5 | 31.6 | 38.5 | – | – | – | –
Nc1nc(CC(=O)O)n[nH]1 | 48.1 | 22.3 | 29.5 | – | – | – | –
CCOC(=O)Cc1nc(N)n(C(=O)c2ccc(Br)cc2)n1 | 64.1 | 34.8 | 43 | 120 | – | – | –
CCOC(=O)Cc1nc(N)n(C(=O)c2ccc(OC)cc2)n1 | 60 | 32.8 | 41.5 | – | – | – | –
CCOC(=O)Cc1nc(N)n(C(=O)c2ccc([N+](=O)[O-])cc2)n1 | 68.2 | 36.1 | 46.3 | 90 | – | – | –
CCOC(=O)Cc1nc(N)n(C(=O)c2ccc(Cl)cc2)n1 | 62.8 | 34.2 | 42.3 | 130 | 0 | 0.5 | 0.75
CCOC(=O)Cc1n[nH]c(NC(=O)c2ccc([N+](=O)[O-])cc2)n1 | 59.8 | 32.6 | 42.1 | – | – | – | –
CCOC(=O)Cc1n[nH]c(NC(=O)c2ccc(OC)cc2)n1 | 56 | 30.2 | 38.2 | – | – | – | –
CCOC(=O)Cc1n[nH]c(N)n1 | 51.8 | 25 | 33.6 | – | – | – | –
CCOC(=O)Cc1n[nH]c(NC(=O)c2ccc(Br)cc2)n1 | 58.8 | 31.3 | 40.4 | – | – | – | –
CCOC(=O)Cc1n[nH]c(NC(=O)c2ccccc2)n1 | 55.3 | 26.8 | 36.2 | – | – | – | –
CCOC(=O)Cc1n[nH]c(NC(=O)c2ccc(Cl)cc2)n1 | 58.5 | 31.1 | 39.1 | – | 0 | 0 | 0.75
COc1ccc2c(c1)c(CC(=O)O)c(C)n2C(=O)c1ccc(Cl)cc1 [INDOMETHACIN] | 60.8 | 31.5 | 40.1 | 50 | 2.5 | 1.9 | 2.1
